Rows were chosen to be rich in hits. Some 3.7% of all compounds tested hit in one or more screens of this group.
ERAP1 HTS inh – human ERAP1 aminopeptidase inhibitors, primary screen, biochemical, single point, plate reader. Endoplasmic reticulum aminopeptidase 1 (Homo sapiens), Q9NZ08. recombinant ERAP1, Leu-AMC fluorescence, 60 min. inhibition, % at 10.7 µM. 340,000 tested, 0.15% active. AID 652197, 2013;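 active = mean replicate inhibition of at least 30%, or all replicates individually reaching that 30% level; inactive = mean below 30% and not every replicate reaching it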
DENV2 CPE rescue – inhibitors of DENV2 cytopathic effect, primary screen, cell-based, plate reader, single concentration | DENV2-infected cells, cytopathic effect rescue | CPE inhibition, % at 9.99 µM | 350,000 tested, 1.7% active; in the data active = CPE inhibition above about 20%, passing the limit was not always enough; inconclusive = no clear call, values can overlap the other calls; tested in BHK-21 cells
CFTR F508del cor – F508del CFTR correction, initial screen, CFBE line, single point. activity (quench increase), % at 7.58 µM. 350,000 tested, 0.36% active. CFBE cells, YFP halide quenching; stimulated with forskolin plus potentiator P3; % fluorescence drop versus neutral controls;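 active = mean added fluorescence quench of at least 8% versus neutral control, with both replicates also reaching 8%; inconclusive = only one of the mean or replicate conditions met; inactive = mean below 8% and not both replicates reaching 8%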;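 note: cells transiently co-express mutant CFTR-F508del with the halide-sensitive YFP; corrector assay measuring rescue of mutant channel to the surface after 24 h compound exposure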
FGF22 binding – binders of human FGF22 protein, primary screen, FGF22 synaptogenesis inhibitor project, biophysical, thermal shift, single point; Fibroblast growth factor 22 (Homo sapiens), Q9HCT0; recombinant FGF22 thermal shift, SYPRO orange fluorescence; percent of sucrose octasulfate shift, DMSO zero; 340,000 tested, 1.5% active; activity (Tm shift, normalised), % at 9.99 µM;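 active = mean Tm shift, scaled 0 neutral to 100 positive control, at about 1.3% or above, every replicate too, limit read from the data; inconclusive = no clear call, values can overlap the other calls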
E-sel inducer – E-selectin induction in HUVECs, primary screen, imaging, HUVEC, immunofluorescence imaging, single point; activation, % at 7.58 µM; P16581; 260,000 tested, 0.37% active; normalized: neutral wells 0, TNF-alpha wells 100;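 active = mean E-selectin-positive cell signal at least 10% of the positive control, reached in at least 60% of replicates, without over 20% cell loss; inconclusive = no rule given, readout overlaps actives, possibly toxicity-flagged; inactive = the rest, including those meeting only one limit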
Target sequence (P16581 whole entry, looked up): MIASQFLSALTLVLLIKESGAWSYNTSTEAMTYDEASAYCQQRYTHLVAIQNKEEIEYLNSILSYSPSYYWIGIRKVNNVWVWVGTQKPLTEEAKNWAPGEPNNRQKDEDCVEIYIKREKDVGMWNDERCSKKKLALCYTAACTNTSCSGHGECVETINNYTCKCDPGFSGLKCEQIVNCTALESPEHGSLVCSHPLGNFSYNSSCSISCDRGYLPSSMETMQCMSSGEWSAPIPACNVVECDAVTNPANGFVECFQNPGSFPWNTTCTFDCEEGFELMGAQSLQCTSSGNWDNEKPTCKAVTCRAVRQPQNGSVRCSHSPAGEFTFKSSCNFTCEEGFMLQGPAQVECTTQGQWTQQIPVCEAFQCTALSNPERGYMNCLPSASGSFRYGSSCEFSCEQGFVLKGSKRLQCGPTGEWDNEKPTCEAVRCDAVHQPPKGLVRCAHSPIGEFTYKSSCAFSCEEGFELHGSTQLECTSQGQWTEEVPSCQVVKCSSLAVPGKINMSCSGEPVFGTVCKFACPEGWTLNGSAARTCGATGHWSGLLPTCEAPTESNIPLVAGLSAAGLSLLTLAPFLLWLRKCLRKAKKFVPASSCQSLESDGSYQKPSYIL
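Assay system: HUVEC primary endothelial cells. Input: 3,000 HUVEC seeded per well. Doses: one compound dose added by pin transfer. Read-out basis: % PE-positive cells. Benchmarks: TNF-alpha high, DMSO low. Detection: immunofluorescence imaging. Buffer or medium: EGM-2, gelatin.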
Numbers stand for hits; . = inactive; ? = inconclusive; / = no result shown; ! = not active in a repeat.

SMILES	ERAP1 HTS inh	DENV2 CPE rescue	CFTR F508del cor	FGF22 binding	E-sel inducer
O=S(=O)(NC1CCCC1)OCC(Cl)(Cl)Cl	.	27	.	.	/
Cc1nc2ccccc2c(=O)n1-c1nccs1	.	43	.	.	.
NP(=O)(OCCCc1ccccc1)Oc1ccc(Cl)cc1 (stereo unspecified)	.	20	.	.	/
O=C(Cc1cccnc1)N1CCCCN2[C@H](CO)[C@H](c3ccc(C#CC4CC4)cc3)[C@@H]2C1	.	.	.	.	/
COC(=O)C1=C(c2ccc(Cl)c(C(F)(F)F)c2)C[C@@H]2CC[C@H]1N2C(=O)NCc1cc(C)oc1C(F)(F)F	.	25	.	.	.
O=C1NC(=O)C(CCc2ccncc2)(CCc2ccccn2)C(=O)N1c1ccc(Br)cc1 (stereo unspecified)	.	.	/	43	/
O=S(=O)(NC1CCCCCCC1)OCC(Cl)(Cl)Cl	/	34	.	.	.
c1ccc2nc(N3CCNCC3)ccc2c1	.	.	9.8!	.	70!
Cc1ccc(OC(F)F)c(N2C(=O)C3C4CCC(O4)C3C2=O)c1 (stereo unspecified)	.	.	.	.	35
COC(=O)[C@@H]1C[C@H]1[C@@H](NP(=O)(c1ccccc1)c1ccccc1)c1ccccc1	.	.	.	.	.
CC(=O)O[C@@]12CO[C@@H]1C[C@@H](O)[C@@]1(C)C(=O)[C@H](O)C3=C(C)[C@@H](OC(=O)[C@H](O)[C@@H](NC(=O)c4ccccc4)c4ccccc4)C[C@@](O)([C@@H](OC(=O)c4ccccc4)C12)C3(C)C (stereo partly specified)	/	.	.	.	/
C/C=C(\C)C(=O)N[C@@H](c1ccccc1)[C@@H](O)C(=O)O[C@H]1C[C@@]2(O)[C@@H](OC(=O)c3ccccc3)C3[C@](C)(C(=O)[C@H](OC(C)=O)C(=C1C)C2(C)C)[C@H](O)C[C@H]1OC[C@@]31OC(C)=O (stereo partly specified)	/	/	.	.	/
CCCNC(=O)N1[C@@H]2c3ccc(-c4ccccc4OC)c(=O)n3C[C@H]1[C@H](CO)[C@H]2C(=O)O	.	.	.	.	.
Cc1cccc(-n2c(O)c(/C=C3/C(c4ccccc4)=Nc4ccccc43)c(=O)[nH]c2=O)c1	.	?	12	.	/
O=C1NC(=O)C(CCc2ccncc2)(CCc2ccncc2)C(=O)N1CCc1ccccc1	.	.	.	.	/
CCC(C)C(=O)N[C@@H](c1ccccc1)[C@@H](O)C(=O)O[C@H]1C[C@@]2(O)[C@@H](OC(=O)c3ccccc3)C3[C@](C)(C(=O)[C@H](OC(C)=O)C(=C1C)C2(C)C)[C@@H](O)C[C@H]1OC[C@@]31OC(C)=O (stereo partly specified)	.	.	11	.	/
CC/C=C/CC(=O)N[C@@H](c1ccccc1)[C@@H](O)C(=O)O[C@H]1C[C@@]2(O)[C@@H](OC(=O)c3ccccc3)C3[C@](C)(C(=O)[C@H](OC(C)=O)C(=C1C)C2(C)C)[C@@H](O)C[C@H]1OC[C@@]31OC(C)=O (stereo partly specified)	.	28	17	.	/
O=C1CNC[C@@H]2[C@H](c3ccc(Br)cc3)[C@H](CO)N12	.	.	.	.	.
O=C(Cc1ccccn1)N1CCCCN2[C@H](CO)[C@H](c3ccc(Br)cc3)[C@@H]2C1	.	.	.	.	.
CN(C)CC#Cc1ccc([C@@H]2[C@H](CO)N3CCCCN(C(=O)Cc4ccccn4)C[C@@H]23)cc1	.	.	.	.	.
O=c1[nH]sc2cc(F)ccc12	31	/	.	.	.
Cc1ccccc1-n1c(O)c(/C=C2/C(c3ccccc3)=Nc3ccccc32)c(=O)[nH]c1=O	.	.	/	.	.
COC(=O)[C@H]1C[C@@H]1[C@H](NP(=O)(c1ccccc1)c1ccccc1)c1ccccc1	.	?	.	1.8	.
CN(C)C(=O)[C@H]1[C@H](CO)[C@H]2Cn3c(cccc3=O)[C@@H]1N2CC1CC1	.	.	.	.	.
O=C1OCCC1C(=O)c1ccccc1 (stereo unspecified)	.	.	.	44	.
